Activity calls are given as the source filed them. No cut-off for these calls is given here.
Key:
HASMC [1] = experiment: Induction of nitric oxide release in HASMC at 5 to 20 uM after 60 mins by DAF-FM DA assay; format: functional, cell-based; details: Homo sapiens
[2] = Half life of the compound in presence of glutathione; format: physicochemical; details: gsh
Method in brief: (§1)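 The same protocol was used in 1X PBS containing 5 mM reduced glutathione: donor at 0.0125 M, room temperature, timed aliquots over about 20 days. Supernatants were mixed with Griess reagent and absorbance read at 550 nm; no new calibration was needed.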

[3] = Nitrosation of the compound in glacial acetic acid/tetrahydrofuran after 24 to 48 hrs by IR spectroscopy analysis; format: physicochemical
[4] = Induction of nitric oxide release in phosphate buffered saline up to 20 days by Griess reagent test; format: physicochemical; parameters: concentration or dose not given beside the values; details: buffer, 480 h
Method in brief: (§2)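 Nitrosated compound was stirred in 1X PBS at 0.0125 M (0.0250 M NO) at room temperature. Aliquots were taken hourly to 12 h, every 4 h to 24 h, every 8 h to 48 h, then every 24 h. Aliquots were centrifuged and triplicate supernatants mixed with Griess reagent for 5 min. Absorbance at 550 nm was plotted against time.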

[5] = Half life of the compound; format: physicochemical; method in brief: as §2
[6] = Induction of nitric oxide release in phosphate buffered saline up to 20 days by Griess reagent test in presence of glutathione; format: physicochemical; details: buffer, 480 h; method in brief: as §1
[7] = Nitrosation of the compound in glacial acetic acid/tetrahydrofuran after 24 to 48 hrs by IR spectroscopy analysis in presence of glutathione; format: physicochemical
[8] = Toxicity in HASMC assessed as cell viability at 1 uM after 96 hrs by MTT assay relative to control; format: cell-based; details: human, HASMC cells; read-out: Activity
Method in brief: (§3)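 Serum-starved HASMCs (3000–3500 cells/well) received compound in complete SMC medium (2% FBS) with 1% DMSO at 0.1, 1, 5, 10 or 20 µM for 48 h. Fresh medium was then added and cells grew a further 48 h (96 h total). MTT 4–6 h at 37 °C, solubilized, A570 as % of medium-only control; 1% DMSO vehicle; triplicate; t-test versus vehicle.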

HASMC [9] = experiment: Toxicity in HASMC assessed as cell viability using calcein AM and ethidium homodimer-1 by LIVE/DEAD assay; format: cell-based; details: human
Method in brief: (§4)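 HASMCs in black plates were exposed for 96 h to compound at 0.1–20 µM in medium with 1% DMSO. Floating dead cells were pelleted, washed in PBS and returned to their wells. Cells were stained with Eth-1 (0.5 µM) and calcein AM (0.25 µM) for 45 min at room temperature, then read at ex/em 495/530 and 528/645 nm. Triplicate; t-test versus vehicle.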

[10] = Toxicity in HASMC assessed as cell viability at 10 uM after 96 hrs by MTT assay relative to control; format: cell-based; details: human, HASMC cells; read-out: Activity; method in brief: as §3
[11] = Toxicity in HASMC assessed as cell viability at 0.1 uM after 96 hrs by MTT assay relative to control; format: cell-based; details: human, HASMC cells; read-out: Activity; method in brief: as §3
[12] = Toxicity in HASMC assessed as cell viability at 20 uM after 96 hrs by MTT assay relative to control; format: cell-based; details: human, HASMC cells; read-out: Activity; method in brief: as §3
[13] = Toxicity in HASMC assessed as cell viability at 5 uM after 96 hrs by MTT assay relative to control; format: cell-based; details: human, HASMC cells; read-out: Activity; method in brief: as §3
HASMC [14] = experiment: Antiproliferative activity against HASMC using calcein AM and ethidium homodimer-1 at <= 20 uM by LIVE/DEAD assay; format: functional, cell-based; details: Homo sapiens; method in brief: as §4
HASMC [15] = experiment: Antiproliferative activity against HASMC at <= 20 uM after 96 hrs by MTT assay; format: functional, cell-based; details: Homo sapiens; method in brief: as §3
[16] = Nitrosation of the compound in glacial acetic acid/tetrahydrofuran after 5 to 8 hrs by IR spectroscopy analysis; format: physicochemical
HASMC [17] = experiment: Antiproliferative activity against HASMC at 1 mM after 96 hrs by MTT assay; format: functional; details: Homo sapiens
Method in brief: (§5)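 HASMCs at passage six or later were seeded at 3000–3500 cells/well, attached 16–24 h at 37 °C, then serum-starved 24–48 h. iNOS was induced with LPS (50 µg/mL) plus IFN-γ (50 ng/mL) for 6 h at 37 °C. ABH was then given in SMC medium at 1, 10, 100 µM, 1.0 and 5.0 mM over two 48 h feeds. MTT absorbance was read at 570 nm; duplicate determinations.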

HASMC [18] = experiment: Induction of nitric oxide release in HASMC at 0.001 to 5 mM after 60 mins by DAF-FM DA assay; details: Homo sapiens
HASMC [19] = experiment: Antiproliferative activity against HASMC at 5 mM after 96 hrs by MTT assay; format: functional; details: Homo sapiens; method in brief: as §5
[20] = Nitrosation of the compound in glacial acetic acid/tetrahydrofuran after 5 to 8 hrs by IR spectroscopy analysis in presence of glutathione; format: physicochemical
HASMC [21] = experiment: Induction of nitric oxide release in HASMC at 20 uM after 60 mins by DAF-FM DA assay in presence of S-2-amino-6-boronic acid; format: functional, cell-based; details: Homo sapiens
Method in brief: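 After LPS/IFN-γ induction (6 h), HASMCs were treated with 20 µM donor plus 5 mM ABH over 96 h. Cells were then loaded with DAF-FM DA (10 µM) for 60 min at room temperature in the dark, washed three times, left to de-esterify, and read at ex/em 495/515 nm.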

HASMC [22] = experiment: Antiproliferative activity against HASMC at 20 uM after 96 hrs by MTT assay in presence of S-2-amino-6-boronic acid; format: functional, cell-based; details: Homo sapiens
Method in brief: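 HASMCs were induced with LPS (50 µg/mL) and IFN-γ (50 ng/mL) for 6 h at 37 °C. Cytokines were removed and cells were treated with 5 mM ABH plus donor (20 µM) in SMC medium for 48 h at 37 °C. A second dose was added, followed by a further 48 h. Readout was MTT absorbance at 570 nm.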

HASMC [23] = experiment: Antiproliferative activity against HASMC at 20 uM after 96 hrs by MTT assay; format: functional, Homo sapiens; method in brief: as §3
HASMC [24] = experiment: Antiproliferative activity against HASMC using calcein AM and ethidium homodimer-1 at 20 uM by LIVE/DEAD assay in presence of S-2-amino-6-boronic acid; format: functional, cell-based; details: Homo sapiens
Method in brief: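 HASMCs in black plates were induced with LPS/IFN-γ for 6 h, then given 20 µM donor plus 5 mM ABH for two 48 h periods. Detached cells were pelleted, washed and returned to their wells. Staining used ethidium homodimer-1 (0.5 µM) and calcein AM (0.25 µM) for 45 min at room temperature. Live cells were read at 495/530 nm and dead cells at 528/645 nm.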

HASMC [25] = experiment: Induction of cell proliferation in HASMC at 0.1 to 5 uM after 96 hrs by MTT assay; format: cell-based; details: human

Structure (SMILES) | Activity (HASMC [1]) | Activity [4] | half-life [5] | viability at 96 h, 1 µM [8] | Activity (HASMC [9]) | viability at 96 h, 10 µM [10] | viability at 96 h, 0.1 µM [11] | viability at 96 h, 20 µM [12] | viability at 96 h, 5 µM [13] | Activity (HASMC [14]) | Activity (HASMC [15]) | also measured
CCCCCCCCCCN(N=O)c1cccc(N(CCCCCCCCCC)N=O)c1[N+](=O)[O-] | Active | 2.6% | 62 h |  |  |  |  |  |  |  |  | half-life [2]: 108 h; Activity [3]: 100%; Activity [6]: 1.9%; Activity [7]: 100%
CCCCCCCCNc1cccc(NCCCCCCCC)c1[N+](=O)[O-] |  |  |  | 89.7% | Non-toxic | 83.2% | 86.2% | 82.8% | 82.9% |  |  | 
CCCCCCCCCCNc1cccc(NCCCCCCCCCC)c1[N+](=O)[O-] |  |  |  | 75.5% | Toxic | 69% | 76.8% | 65% | 70% |  |  | 
CCCCCCCCCN(N=O)c1cccc(N(CCCCCCCCC)N=O)c1[N+](=O)[O-] | Active | 2.32% | 80 h |  |  |  |  |  |  |  |  | Activity [3]: 100%
CCCCCCCN(N=O)c1ccc([N+](=O)[O-])c(N(CCCCCCC)N=O)c1 | Active | 2.48% | 87 h |  |  |  |  |  |  | Active | Active | Activity [16]: 100%
N[C@@H](CCCCB(O)O)C(=O)O |  |  |  |  |  |  |  |  |  |  |  | inhibition at 1000 µM (HASMC [17]): 35%; Activity (HASMC [18]): Active; inhibition at 5000 µM (HASMC [19]): 48%
CCCCCCNc1ccc([N+](=O)[O-])c(NCCCCCC)c1 |  |  |  | 86.1% | Non-toxic | 85.9% | 85.1% | 87% | 84% |  |  | 
CCCCCCCCCNc1cccc(NCCCCCCCCC)c1[N+](=O)[O-] |  |  |  | 78% | Toxic | 73% | 82% | 68% | 75% |  |  | 
CCCCCCCCCN(N=O)c1ccc([N+](=O)[O-])c(N(CCCCCCCCC)N=O)c1 | Active | 2.83% | 69 h |  |  |  |  |  |  | Active | Active | half-life [2]: 109 h; Activity [20]: 100%; Activity [16]: 100%; Activity [6]: 1.29%
CCCCCCN(N=O)c1ccc([N+](=O)[O-])c(N(CCCCCC)N=O)c1 | Active | 2.34% | 105 h |  |  |  |  |  |  | Active | Active | Activity (HASMC [21]): Active; half-life [2]: 126 h; inhibition (HASMC [22]): Active; Activity [20]: 100%; Activity (HASMC [23]): 23%; Activity [16]: 100%; Activity [6]: 0.84%; inhibition (HASMC [24]): Active
CCCCCCCCCCNc1ccc([N+](=O)[O-])c(NCCCCCCCCCC)c1 |  |  |  | 87.4% | Non-toxic | 84% | 89% | 84% | 88% |  |  | 
CCCCCCCN(N=O)c1cccc(N(CCCCCCC)N=O)c1[N+](=O)[O-] | inactive | 2.02% | 126 h |  |  |  |  |  |  | Active | Active | Activity (HASMC [25]): Toxic; Activity [3]: 100%
CCCCCCCCN(N=O)c1cccc(N(CCCCCCCC)N=O)c1[N+](=O)[O-] | Active | 2.13% | 93 h |  |  |  |  |  |  | Active | Active | half-life [2]: 123 h; Activity [3]: 100%; Activity [6]: 1.32%; Activity [7]: 100%
CCCCCCN(N=O)c1cccc(N(CCCCCC)N=O)c1[N+](=O)[O-] | Active | 1.85% | 140 h |  |  |  |  |  |  | Active | Active | Activity (HASMC [21]): Active; inhibition (HASMC [22]): Active; Activity (HASMC [23]): 18%; Activity [3]: 100%; inhibition (HASMC [24]): Active
CCCCCCCCNc1ccc([N+](=O)[O-])c(NCCCCCCCC)c1 |  |  |  | 89.6% | Non-toxic | 84% | 84.6% | 85.4% | 87.2% |  |  | 
CCCCCCCNc1cccc(NCCCCCCC)c1[N+](=O)[O-] |  |  |  | 80% | Non-toxic | 81% | 81.6% | 80% | 82% |  |  | 
CCCCCCCCN(N=O)c1ccc([N+](=O)[O-])c(N(CCCCCCCC)N=O)c1 | Active | 2.63% | 83 h |  |  |  |  |  |  | Active | Active | Activity [16]: 100%
CCCCCCCNc1ccc([N+](=O)[O-])c(NCCCCCCC)c1 |  |  |  | 87% | Non-toxic | 86% | 88.3% | 85.6% | 87.6% |  |  | 
CCCCCCCCCCN(N=O)c1ccc([N+](=O)[O-])c(N(CCCCCCCCCC)N=O)c1 | Active | 3% | 60 h |  |  |  |  |  |  | Active | Active | Activity [16]: 100%
CCCCCCNc1cccc(NCCCCCC)c1[N+](=O)[O-] |  |  |  | 82% | Non-toxic | 81% | 82.2% | 81% | 84% |  |  | 
CCCCCCCCCNc1ccc([N+](=O)[O-])c(NCCCCCCCCC)c1 |  |  |  | 86.3% | Non-toxic | 84.5% | 87% | 86% | 86% |  |  | 
